ChEMBL document CHEMBL1122458, “beta-Carbolines as benzodiazepine receptor ligands. 1. Synthesis and benzodiazepine receptor interaction of esters of beta-carboline-3-carboxylic acid” (J Med Chem, 1983)

Key:
[1] = target: GABA-A receptor; anion channel; assay: Concentration that inhibits specific [3H]flunitrazepam binding to benzodiazepine receptor in bovine brain
Summary of the method: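 Bovine cortex (frozen, -20 °C) homogenized in 50 mM Tris-HCl pH 7.4, spun 48000g 10 min, pellet resuspended; incubated 45 min with 0.2 nM [3H]flunitrazepam (final) and displacers. Rapid filtration over GF-B filters, three ice-cold washes, scintillation counting. Nonspecific binding with 10 µM diazepam. IC50 by log probit analysis, four to six concentrations, each in triplicate.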

[2] = target: GABA-A receptor; anion channel (Mus musculus) (UniProt Q8BHJ7+P26048+Q8QZW7+P50571+Q9R0Y8+P22723+A2AMW3+P62812+Q9JLF1+P26049+P22933+Q9D6F4+P63080+P27681+P16305); assay: In vivo inhibition of specific [3H]flunitrazepam binding in mouse brain 10 minute after iv administration of 15 uM/Kg; format: organism-based
Summary of the method: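 Mouse brain ex vivo: specific [3H]flunitrazepam binding measured 10 min after iv dosing at 15 µmol/kg; reported as percent inhibition of specific binding, mean ± SEM of four determinations.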

Structure (SMILES)	IC50 [1] [nM]	inhibition [2] [%]
O=C(O)c1cc2c3ccccc3nc-2c[nH]1	7200	
O=C(OCCCl)c1cc2c3ccccc3nc-2c[nH]1	22	89
CCCCOC(=O)c1cc2c(cn1)[nH]c1ccccc12	29	54.9
CCCOC(=O)c1cc2c(cn1)[nH]c1ccccc12	4.6	62.7
CN(C)CCOC(=O)c1cc2c3ccccc3nc-2c[nH]1	330	13.4
O=C(OCCF)c1cc2c3ccccc3nc-2c[nH]1	27	55.3
O=C(OCc1ccccc1)C1Cc2c([nH]c3ccccc23)CN1 (stereo unspecified)	2700	
[2H]C([2H])([2H])OC(=O)c1cc2c(cn1)[nH]c1ccccc12	5.3	
COC(=O)c1cc2c(cn1)[nH]c1ccccc12 [BETA-CCM]	2.5	51.2
COCCOC(=O)c1cc2c3ccccc3nc-2c[nH]1	145	34.6
O=C(OCc1ccccc1)c1cc2c3ccccc3nc-2c[nH]1	21	38.4
CCCOC(=O)C1Cc2c([nH]c3ccccc23)CN1 (stereo unspecified)	4400	
CCOC(=O)C1Cc2c([nH]c3ccccc23)CN1 (stereo unspecified)	6000	
O=C(O)C1Cc2c([nH]c3ccccc23)CN1 (stereo unspecified)	22000	
CCCCOC(=O)C1Cc2c([nH]c3ccccc23)CN1 (stereo unspecified)	4800	
CCOC(=O)c1cc2c(cn1)[nH]c1ccccc12	1.4	61.7
COC(=O)C1Cc2c([nH]c3ccccc23)CN1 (stereo unspecified)	250	6.1
N#CCCOC(=O)c1cc2c3ccccc3nc-2c[nH]1	27	44.4
O=C(OCc1cccnc1)c1cc2c3ccccc3nc-2c[nH]1	34	49.4
